This note sets out measurements from ChEMBL document CHEMBL4390684, “The synthesis of 4,6-diaryl-2-pyridones and their bioactivation in CYP1 expressing breast cancer cells” (Bioorg Med Chem Lett, 2019).

The test system of data set [1] is MCF7. Description: Antiproliferative activity against ER positive human MCF7 cells expressing low level of CYP assessed as reduction in cell viability measured after 96 hrs by MTT assay. The data set is classed as functional, cell-based. To be noted: MCF7, 96 h. A digest of the protocol: (§1)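 Antiproliferative IC50 values were determined in MCF-7, MDA-MB-468, TCDD-treated MCF-7 (high CYP1A1 expression) and non-tumour MCF-10A breast cells. Each value is the mean of two independent experiments run in quadruplicate.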

A short description of data set [2]: Selectivity index, ratio of IC50 for human MCF10A cells to IC50 for human MDA-MB-468 cells expressing CYP1A1 and CYP1B1. The data set is classed as toxicity. To be noted: read-out: Ratio IC50.
For data set [3], the system named is MCF7. Description: Antiproliferative activity against […]-induced ER positive human MCF7 cells expressing CYP1A1 assessed as reduction in cell viability after 96 hrs by MTT assay. The data set is classed as functional, cell-based. To be noted: MCF7, 96 h. A digest of the protocol:
as §1
Background: Formazan colour is commonly taken as a measure of viable cells.

In data set [4] the test system is MCF7. Description: Activation factor, ratio of antiproliferative IC50 of ER positive human MCF7 cells expressing low level of CYP to antiproliferative IC50 of […]-induced ER positive human MCF7 cells expressing CYP1A1. The data set is classed as functional.
A further data set deals with MCF-10A. Briefly: Cytotoxicity against human MCF10A cells assessed as reduction in cell viability after 96 hrs by MTT assay. In kind it is cell-based. A digest of the protocol: as §1
In another data set the test system is MDA-MB-468. Description: Antiproliferative activity against ER negative human MDA-MB-468 cells expressing CYP1A1 and CYP1B1 assessed as reduction in cell viability measured after 96 hrs by MTT assay. The data set is classed as functional, cell-based. To be noted: MDA-MB-468, 96 h. The essentials:
as §1

For another data set, the target named is T1, Cytochrome P450 1A1 (Homo sapiens, UniProt P04798).
T1 sequence (P04798 whole entry): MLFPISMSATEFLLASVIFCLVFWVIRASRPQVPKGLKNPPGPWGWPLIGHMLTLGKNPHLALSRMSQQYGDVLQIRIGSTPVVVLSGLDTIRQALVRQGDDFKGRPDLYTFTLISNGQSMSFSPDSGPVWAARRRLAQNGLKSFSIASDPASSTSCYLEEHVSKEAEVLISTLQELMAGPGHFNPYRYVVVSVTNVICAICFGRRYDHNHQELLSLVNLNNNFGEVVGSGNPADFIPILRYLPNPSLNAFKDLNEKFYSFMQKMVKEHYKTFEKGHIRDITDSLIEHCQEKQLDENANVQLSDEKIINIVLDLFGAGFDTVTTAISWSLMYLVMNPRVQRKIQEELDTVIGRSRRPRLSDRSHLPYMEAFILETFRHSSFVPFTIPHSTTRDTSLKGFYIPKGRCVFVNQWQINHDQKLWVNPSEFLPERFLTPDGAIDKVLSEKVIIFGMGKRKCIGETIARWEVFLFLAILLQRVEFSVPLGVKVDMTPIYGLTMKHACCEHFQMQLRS
Description: Drug metabolism in supersomes expressing human CYP1A1 and coexpressing NADPH reductase assessed as CYP1A1-mediated drug metabolism by measuring retention time at 10 uM in the presence of NADPH measured at 5 mins interval for 25 mins by reverse phase HPLC method. In kind it is ADME. The following applies: recombinant enzyme. The essentials:
(§2)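 Substrate was incubated with insect-cell Supersomes expressing human CYP1A1 or CYP1B1 plus NADPH reductase, at 20 pmol/mL CYP. Controls used non-CYP Supersomes, or omitted the compound, NADPH or active enzyme. Duplicate samples were taken every 5 min and quenched with ice-cold acetonitrile. After centrifugation, the supernatant was analysed by reverse-phase HPLC for parent depletion (half-life) and metabolite peaks.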

The next data set deals with T2, Cytochrome P450 1B1 (Homo sapiens, UniProt Q16678).
T2 sequence (Q16678 whole entry): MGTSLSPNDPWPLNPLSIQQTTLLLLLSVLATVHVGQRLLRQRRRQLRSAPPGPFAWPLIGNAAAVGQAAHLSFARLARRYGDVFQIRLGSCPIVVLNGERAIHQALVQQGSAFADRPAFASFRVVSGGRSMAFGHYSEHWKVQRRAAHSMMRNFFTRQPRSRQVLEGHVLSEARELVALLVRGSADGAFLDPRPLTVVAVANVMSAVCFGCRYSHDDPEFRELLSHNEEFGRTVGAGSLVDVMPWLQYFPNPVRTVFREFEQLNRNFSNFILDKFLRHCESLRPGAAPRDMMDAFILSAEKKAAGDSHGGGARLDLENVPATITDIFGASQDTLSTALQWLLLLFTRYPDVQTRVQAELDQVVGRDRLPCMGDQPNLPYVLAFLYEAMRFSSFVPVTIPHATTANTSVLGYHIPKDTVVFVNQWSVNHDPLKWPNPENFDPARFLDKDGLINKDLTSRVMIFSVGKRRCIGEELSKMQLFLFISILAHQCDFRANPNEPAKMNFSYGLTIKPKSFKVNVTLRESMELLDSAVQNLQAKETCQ
Briefly: Drug metabolism in supersomes expressing human CYP1B1 and coexpressing NADPH reductase assessed as CYP1B1-mediated drug metabolism by measuring retention time at 10 uM in the presence of NADPH measured at 5 mins interval for 25 mins by reverse phase HPLC method. In kind it is ADME. The following applies: recombinant enzyme. The essentials: as §2

As usually defined, the IC50 is the point on the concentration scale where inhibition reaches its midpoint. Consider `COc1ccc(-c2cc(-c3ccc4c(c3)OCO4)[nH]c(=O)c2)c(OC)c1`, for which the IC50 worked out at 18000 nM in the data set with MCF7 [1], 1000 nM in the data set with MCF7 [3], 80000 nM in the data set on MCF-10A and 6000 nM in the data set with MDA-MB-468. Moreover, the selectivity ratio in data set [2] stood at 13. Also, in the data set with MCF7 [4], the “Ratio IC50” value was 18.

As for `COc1ccc(-c2cc(-c3ccc4c(c3)OCO4)cc(=O)[nH]2)cc1OC`, the 50% inhibitory concentration (IC50) in the data set on MCF7 [1] is more than 100000 nM; with MCF7 [3] it was more than 100000 nM; in the data set with MCF-10A, more than 100000 nM; with MDA-MB-468, 410 nM. Also, the selectivity ratio in data set [2] is more than 244.

With `COc1ccc(-c2cc(-c3ccc(OC)cc3OC)[nH]c(=O)c2)c(OC)c1`, the 50% inhibitory concentration (IC50) stood at 9000 nM with MCF7 [1], 4500 nM with MCF7 [3], 5000 nM in the data set on MCF-10A and 5000 nM in the data set with MDA-MB-468. Besides, the selectivity ratio in data set [2] amounted to 1. The “Ratio IC50” value with MCF7 [4] is on record as 2.

With `COc1ccc(-c2cc(-c3ccc4c(c3)OCCO4)cc(=O)[nH]2)c(OC)c1`, the 50% inhibitory concentration (IC50) in the data set on MCF7 [1] was 2500 nM; in the data set on MCF7 [3], 3000 nM; with MCF-10A it was 6000 nM; in the data set on MDA-MB-468, 500 nM. Moreover, the selectivity ratio in data set [2] came to 12. For the same compound, the “Ratio IC50” value in the data set with MCF7 [4] is reported as 0.8.

Regarding `O=c1cc(-c2ccc3c(c2)OCO3)cc(-c2ccc(Cl)cc2Cl)[nH]1`, the IC50 was 85000 nM in the data set with MCF7 [1], 70000 nM with MCF7 [3], more than 100000 nM with MCF-10A and 60000 nM in the data set with MDA-MB-468. For the same compound, the selectivity ratio in data set [2] was more than 1.7. In the data set on MCF7 [4], the “Ratio IC50” value is recorded as 1.2.

Take `COc1ccc(-c2cc(-c3ccc4c(c3)OCO4)cc(=O)[nH]2)c(OC)c1OC`: the IC50 with MCF7 [1] is 12000 nM; in the data set on MCF7 [3], 10000 nM; with MCF-10A, more than 100000 nM; with MDA-MB-468, 8000 nM. The selectivity ratio in data set [2] is more than 12.5. Also, in the data set with MCF7 [4], the “Ratio IC50” value came to 1.2.

For `COc1ccc(OC)c(-c2cc(-c3ccc4c(c3)OCO4)cc(=O)[nH]2)c1`, the half-maximal inhibitory concentration (IC50) with MCF7 [1] turned out to be 2000 nM; in the data set with MCF7 [3], 20 nM; in the data set with MCF-10A it was 5000 nM; in the data set with MDA-MB-468 it was 20 nM. Further, in data set [2], the selectivity ratio was determined as 250. For the same compound, in the data set with MCF7 [4], the “Ratio IC50” value is reported as 100.

For `COc1cc(OC)cc(-c2cc(-c3ccc4c(c3)OCO4)cc(=O)[nH]2)c1`, the IC50 in the data set with MCF7 [1] was 400 nM; with MCF7 [3], 200 nM; in the data set on MCF-10A, 700 nM; in the data set with MDA-MB-468, 350 nM. In data set [2], the selectivity ratio stood at 2. Moreover, the “Ratio IC50” value in the data set on MCF7 [4] is given as 2.

For `COc1ccc(-c2cc(-c3ccc(OC)cc3OC)[nH]c(=O)c2)cc1`, the IC50 in the data set with MCF7 [1] was 500 nM; with MCF7 [3], 200 nM; in the data set with MCF-10A it was 1600 nM; with MDA-MB-468 it was 80 nM. For the same compound, the selectivity ratio in data set [2] is 20. The “Ratio IC50” value with MCF7 [4] amounted to 2.5.

For the compound `COc1ccc(-c2cc(-c3ccc(O)c(O)c3)cc(=O)[nH]2)c(OC)c1`, the IC50 with MCF7 [1] came out at 1500 nM; in the data set on MCF7 [3], 700 nM; in the data set with MCF-10A, 1500 nM; in the data set on MDA-MB-468, 500 nM. In data set [2], the selectivity ratio stood at 3. The “Ratio IC50” value with MCF7 [4] is 2.1. Further, the Retention_time on Cytochrome P450 1A1 and at Cytochrome P450 1B1 was 10.48 min each time.

For `COc1ccc(-c2cc(-c3ccc4c(c3)OCO4)cc(=O)[nH]2)cc1`, the IC50 with MCF7 [1] is more than 100000 nM; in the data set with MCF7 [3], more than 100000 nM; in the data set with MCF-10A, more than 100000 nM; in the data set on MDA-MB-468 it was 1000 nM. In data set [2], the selectivity ratio was more than 100.

Turning to `COc1ccc(-c2cc(-c3ccc(OC)c(OC)c3)cc(=O)[nH]2)c(OC)c1`, the IC50 came out at 1000 nM in the data set on MCF7 [1], 400 nM in the data set with MCF7 [3], 50000 nM in the data set on MCF-10A and 500 nM with MDA-MB-468. In data set [2], the selectivity ratio is 100. Besides, the “Ratio IC50” value in the data set on MCF7 [4] stood at 2.5.

In the case of `COc1cc(-c2cc(-c3ccc4c(c3)OCO4)cc(=O)[nH]2)cc(OC)c1OC`, the IC50 with MCF7 [1] was more than 100000 nM; in the data set on MCF7 [3] it was 200 nM; in the data set with MCF-10A, more than 100000 nM; in the data set with MDA-MB-468, 50000 nM. Further, in data set [2], the selectivity ratio was more than 2. For the same compound, the “Ratio IC50” value in the data set with MCF7 [4] is on record as more than 500.

As for `CCCOc1ccc(-c2cc(-c3ccc(OC)c(OC)c3)[nH]c(=O)c2)cc1`, the IC50 in the data set on MCF7 [1] turned out to be 60000 nM; in the data set on MCF7 [3], 20000 nM; with MCF-10A, 70000 nM; with MDA-MB-468, 180 nM. In addition, the selectivity ratio in data set [2] was 389. Moreover, in the data set on MCF7 [4], the “Ratio IC50” value was 3.

For `O=c1cc(-c2ccc3c(c2)OCO3)cc(-c2ccccc2)[nH]1`, the 50% inhibitory concentration (IC50) amounted to 1600 nM with MCF7 [1], 800 nM with MCF7 [3], 2500 nM in the data set with MCF-10A and 800 nM in the data set on MDA-MB-468. For the same compound, the selectivity ratio in data set [2] was found to be 3.1. The “Ratio IC50” value with MCF7 [4] is on record as 2.

On to `COc1ccccc1-c1cc(-c2ccc3c(c2)OCO3)cc(=O)[nH]1`, for which the IC50 was found to be 7000 nM in the data set with MCF7 [1], 3500 nM in the data set on MCF7 [3], 28000 nM in the data set on MCF-10A and 700 nM in the data set on MDA-MB-468. For the same compound, the selectivity ratio in data set [2] was 40. The “Ratio IC50” value in the data set with MCF7 [4] came to 2.

For the compound `CCCOc1ccc(-c2cc(-c3ccc(OC)cc3OC)[nH]c(=O)c2)cc1`, the IC50 with MCF7 [1] was found to be 45000 nM; in the data set on MCF7 [3] it was 9000 nM; in the data set on MCF-10A, 50000 nM; in the data set on MDA-MB-468, 400 nM. Besides, in data set [2], the selectivity ratio was determined as 125. In the data set with MCF7 [4], the “Ratio IC50” value worked out at 5.

`COc1ccc(/C=C\c2cc(OC)c(OC)c(OC)c2)cc1O` [COMBRETASTATIN A4]: in data set [2], the selectivity ratio is 0.53. The IC50 in the data set on MCF7 [3] is 2 nM; with MCF-10A, 1.6 nM; with MDA-MB-468, 3 nM. The “Ratio IC50” value with MCF7 [4] was determined as 1.
